CYP2C9 inh: human CYP2C9 inhibition; CYP2C9 Supersomes, luciferin-H conversion, luminescence; inhibition, % at 5 µM; hit rate 20% among 96,000; AID 777;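 active means blocking of liver enzyme CYP2C9 beyond about 50% at 5 µM, limit read from the data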
CYP2C19 activ: increases human CYP2C19 enzyme activity. P33261. recombinant CYP2C19, luciferin-H EGE luminescence; hits give high values; 0 = fully inhibited enzyme, 1 = untreated enzyme. activation factor at 5 µM. 96,000 tested, under 10 active;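 active means activation factor of at least 2 at 5 µM in the primary screen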
Target sequence (P33261 whole entry, looked up): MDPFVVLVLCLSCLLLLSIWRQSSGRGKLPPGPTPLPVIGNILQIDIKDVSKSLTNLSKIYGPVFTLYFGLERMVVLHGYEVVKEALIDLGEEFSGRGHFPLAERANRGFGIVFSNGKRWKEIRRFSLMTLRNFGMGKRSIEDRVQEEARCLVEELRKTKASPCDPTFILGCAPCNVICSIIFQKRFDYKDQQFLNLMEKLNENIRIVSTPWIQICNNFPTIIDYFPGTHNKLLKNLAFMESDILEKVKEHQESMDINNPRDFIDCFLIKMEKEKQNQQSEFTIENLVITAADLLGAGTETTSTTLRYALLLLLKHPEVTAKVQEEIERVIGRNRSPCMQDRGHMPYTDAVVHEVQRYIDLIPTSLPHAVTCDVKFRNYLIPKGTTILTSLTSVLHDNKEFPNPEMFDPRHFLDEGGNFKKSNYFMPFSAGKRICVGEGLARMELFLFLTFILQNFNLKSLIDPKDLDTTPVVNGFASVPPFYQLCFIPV
CYP2C9 act: increases human cytochrome P450 2C9 activity | recombinant CYP2C9, luciferin-H conversion, luminescence; hits give high values; factor 1 = untreated enzyme, 0 = blocked | hit rate 1.4% among 96,000 | activation factor at 5 µM | P11712;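 active means activation factor of 2 or more for CYP2C9 at a 5 µM dose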
CYP2C19 inh: blocks human cytochrome P450 2C19; P33261; CYP2C19 Supersomes, luciferin-H EGE luminescence, 30 min; inhibition, % at 5 µM; hit rate 21% among 96,000; AID 778;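 active means CYP2C19 inhibition above a set limit at 5 µM in the primary screen, cut at about 50% in these data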
Cav3 T inh: human Cav3.2 channel inhibition, primary screen | O95180 | Cav3.2-expressing cells, Fluo-4 calcium fluorescence FDSS; hits give low values | B-score at 10 µM | hit rate 4% among 100,000 | AID 449739;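 active means single-dose well whose peak fluorescence ratio is a statistical outlier from its plate by either plate-standardised score or position-corrected B-score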
HIV Rev-RRE inh: disrupts HIV-1 Rev binding to RRE RNA; P05866; Rev peptide-RRE RNA binding, FRET; inhibition, % at 8 µM; hit rate 0.79% among 97,000;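 active means inhibition above the screen-wide mean plus 3 SD, cut at about 35% in these data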
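Assay system: Rev peptide and RRE RNA, both fluorescently labelled; times: 5 min preincubation and 15 min binding, 25 °C; detection: FRET, ex 480 nm, em 540 and 671 nm; read-out basis: % inhibition from 671/540 nm acceptor-to-donor ratio, scaled between controls; benchmarks: DMSO low control, neomycin B high control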
Of the large screens only hits and unclear results are named; the others gave an inactive call. Hits are enriched below; roughly 27% of the tested compounds scored in any of these assays.

Cc1ccccc1OCCCCCNCCO	none (no result: HIV Rev-RRE inh)
Cc1onc(-c2ccccc2)c1C(=O)Nc1nnc(N2CCCCCC2)s1	none (no result: HIV Rev-RRE inh)
O=C(CCCn1c(=S)[nH]c2cc3c(cc2c1=O)OCO3)N1CCN(C2CCCCC2)CC1	CYP2C9 inh 50 (no result: Cav3 T inh)
O=C(NCCCN1CCN(CCCNC(=O)c2ccccc2F)CC1)c1ccccc1F	none
CC1(C)CC(=O)C(C=NCCCn2ccnc2)=C(O)C1	none
CS(=O)(=O)N(CC(=O)Nc1ccccc1C(=O)NCc1ccco1)c1ccc2c(c1)OCCO2	CYP2C9 inh 91.1
COc1ccccc1N1CCN(C(=O)c2cc3n(n2)C(C(F)(F)F)CC(c2ccco2)N3)CC1 (configuration not stated)	CYP2C9 inh 59 (no result: HIV Rev-RRE inh)
COC(=O)CCC(=O)Nc1ccc(Br)cc1	CYP2C19 inh 65.3
Cc1ccc(OCC(O)Cn2c(=N)n(Cc3ccccc3)c3ccccc32)cc1 (configuration not stated)	Cav3 T inh -5.3
O=C(Nc1ccc(S(=O)(=O)N2CCN(Cc3ccccc3)CC2)cc1)c1cnccn1	CYP2C9 inh 52
O=C(COC(=O)c1cccc(S(=O)(=O)N2CCOCC2)c1)Nc1nc(-c2ccccc2Cl)cs1	CYP2C9 inh 74, CYP2C19 inh 67, Cav3 T inh -5
CCCn1c(SCc2cc(=O)oc3ccc4ccccc4c23)n[nH]c1=O	CYP2C9 inh 84, CYP2C19 inh 78 (no result: HIV Rev-RRE inh)
O=C(CSc1ccsc1[N+](=O)[O-])NCCc1ccccc1	CYP2C9 inh 55
Cc1ccc(-n2c(-c3cc(C)n(C)n3)n[nH]c2=S)cc1	none
CCN(CC)C(=O)C1CCCN(c2ccc([N+](=O)[O-])cc2/C=N/NC(=O)c2cccc([N+](=O)[O-])c2)C1 (configuration not stated)	none (no result: Cav3 T inh)
N#Cc1ccc(Oc2cccnc2)cc1C#N	none
Cc1occc1-c1nnc(SCC(=O)c2cc3ccccc3oc2=O)o1	CYP2C9 inh 90
CCOC(=O)C1=NNC(C(=O)c2ccc(C)cc2)C1c1ccc(OC)cc1 (configuration not stated)	none
O=C(/C=C(\O)c1ccc(Cl)cc1)C(=O)NNC(=O)C(O)(c1ccccc1)c1ccccc1	Cav3 T inh -8.63
Cc1cc(Cl)ccc1Oc1ncnc2oc(-c3ccccc3)cc12	none (no result: Cav3 T inh)
CCOc1cc(N2CCOCC2)c(OCC)cc1NS(=O)(=O)c1ccc(Cl)s1	CYP2C9 inh 60, CYP2C19 inh 93
COc1ccccc1-n1c(C)nnc1SCC(=O)NCc1ccccc1	none (no result: CYP2C9 inh, CYP2C19 activ, CYP2C9 act, CYP2C19 inh)
O=C(CNS(=O)(=O)c1ccc(Br)s1)N1CCN(c2ncccn2)CC1	CYP2C9 inh 61.4
COc1ccc(C)cc1NC(=O)CSc1nnc(COc2ccccc2)n1Cc1ccco1	CYP2C19 inh 87 (no result: Cav3 T inh)
Cc1ccnc(NC(=O)CCC(=O)N(CC(=O)NC2CCCCC2)Cc2ccc3c(c2)OCO3)c1	CYP2C9 inh 76, CYP2C19 inh 56 (no result: Cav3 T inh, HIV Rev-RRE inh)
COC(=O)Cc1n[nH]c(=O)c2ccccc12	none
CSc1ccc(S(=O)(=O)Nc2ccc(N3CCOCC3)c(Cl)c2)cc1	CYP2C9 inh 98, CYP2C19 inh 100
CCOC(=O)c1nn(-c2cccc(OC)c2)c(-c2ccccc2)c1C(=O)c1ccccc1	none
Cc1cccc2c1N(CCCOc1ccc(C(C)(C)C)cc1)C(=O)C2=O	none
Cc1cccc(OCCCCCn2ccnc2)c1C	CYP2C9 inh 100, CYP2C19 inh 100
CCc1ccc(-c2nc(-c3ccncc3)no2)cc1	CYP2C9 inh 84, CYP2C19 inh 99 (no result: Cav3 T inh)
CCc1nnc(NC(=O)CSc2nnc(-c3ccoc3C)n2CC(C)C)s1	CYP2C9 inh 88, CYP2C19 inh 88 (no result: HIV Rev-RRE inh)
COCCn1c(SCC(=O)Nc2nc3ccccc3s2)nnc1-c1ccoc1C	none (no result: CYP2C9 inh, CYP2C19 activ, CYP2C9 act, CYP2C19 inh)
CCOC(=O)N1CCN(C(=O)c2noc(C(C)C)c2[N+](=O)[O-])CC1	none (no result: CYP2C9 inh, CYP2C19 activ, CYP2C9 act, CYP2C19 inh, HIV Rev-RRE inh)
Cc1ccc(CC(CC(=O)O)C(=O)NC2CCCCC2)cc1 (configuration not stated)	none
O=C(NCCN1CCN(c2ccccc2F)CC1)C1CCCN(S(=O)(=O)c2cnc[nH]2)C1 (configuration not stated)	none (no result: Cav3 T inh)
COc1ccc(CCNC(=O)C2CCCN(C(=O)N(C)C)C2)c(OC)c1 (configuration not stated)	none (no result: HIV Rev-RRE inh)
CC(C)CN1CCC(=O)N(CCSc2ccc(Br)cc2)CC1	none (no result: CYP2C9 inh, CYP2C19 activ, CYP2C9 act, CYP2C19 inh, HIV Rev-RRE inh)

Screens from PubChem BioAssay.
